Source: PubChem
Most compounds without a hit are left out; they make up all but 4.3% or so of the library.
CAL PDZ FP-1: inhibitors of human CAL PDZ peptide binding; Q9HD26; purified CAL PDZ, TMR-peptide fluorescence polarization, 1 h; inhibition, % at 20 µM; 330,000 tested, 0.02% active;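 active = highest replicate inhibition of at least 40%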;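 note: plate controls were DMSO neutral control wells for no effect and unlabeled competitor peptide control wells for full effect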
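Assay system – tagged CAL PDZ protein CerCALP, purified · Timing – 1 h at RT · Compound – single point, 20 µM · Measured by – fluorescence polarization from S- and P-plane intensities, G-factor corrected · Evaluation – inhibition from polarization loss · Probe or stimulus – TMR reporter peptide T*-PRC34 · Buffer or medium – pH 7.4 phosphate-saline buffer, reducing agent, detergent, IgG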
Dyrk1A ADPGlo: blocks rat Dyrk1A kinase activity; inhibition, % at 12.5 µM; ADP-Glo luminescence, NFATc1 peptide; Q63470; AID 504441; 310,000 tested, 0.43% active; in the data active = inhibition above about 50%;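 note: plate controls were vehicle with enzyme for no effect and no enzyme for full effect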
ALR inh: human ALR oxidase inhibition via reduced H2O2. P55789. purified ALR, DTT oxidation, H2O2 HRP-luminol luminescence. inhibition, % (concentration not given with the values). 290,000 tested, 3.8% active. AID 485317;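 active = mean replicate inhibition above about 79%, with every replicate also reaching it, limit read from the data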
Target sequence (P55789 whole entry, looked up): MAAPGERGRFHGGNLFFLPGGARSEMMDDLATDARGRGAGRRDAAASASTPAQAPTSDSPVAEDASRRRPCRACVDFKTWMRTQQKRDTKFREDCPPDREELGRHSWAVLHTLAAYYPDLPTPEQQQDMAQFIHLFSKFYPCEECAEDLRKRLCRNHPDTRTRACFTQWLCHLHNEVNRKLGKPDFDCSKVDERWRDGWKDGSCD
Rtt109 HAT inh: inhibitors of Candida albicans Rtt109/Vps75 histone acetyltransferase | Q5AAJ8 | purified Rtt109/Vps75, ThioGlo CoA-SH fluorescence, 4 h | inhibition, % at 34.9 µM | 330,000 tested, 0.16% active | AID 540336;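 active = inhibition of at least 50% in every replicate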
Target sequence (Q5AAJ8 whole entry, looked up): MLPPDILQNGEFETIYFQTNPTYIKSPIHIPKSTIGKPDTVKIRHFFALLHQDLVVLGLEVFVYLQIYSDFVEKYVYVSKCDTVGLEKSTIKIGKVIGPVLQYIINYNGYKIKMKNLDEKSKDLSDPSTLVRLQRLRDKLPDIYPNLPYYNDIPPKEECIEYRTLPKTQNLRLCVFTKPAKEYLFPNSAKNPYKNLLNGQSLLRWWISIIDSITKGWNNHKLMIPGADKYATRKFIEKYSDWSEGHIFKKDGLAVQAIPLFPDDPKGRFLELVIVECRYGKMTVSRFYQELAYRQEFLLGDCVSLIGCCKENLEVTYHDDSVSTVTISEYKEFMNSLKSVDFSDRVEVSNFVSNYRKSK
CAL PDZ FP-2: CAL PDZ (human) peptide binding inhibition. 300,000 tested, 0.92% active. inhibition, % at 24.9 µM. purified CAL PDZ, TMR-peptide fluorescence polarization, 1 h. Q9HD26;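 active = mean inhibition of at least 30% with at least half of replicates also reaching 30%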;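 note: 0% = DMSO neutral control and 100% = excess unlabeled competitor peptide PRC23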
* marks the source's active call; other numbers are inactive results; ? = inconclusive; nt = no result given.

SMILES	CAL PDZ FP-1	Dyrk1A ADPGlo	ALR inh	Rtt109 HAT inh	CAL PDZ FP-2
CC(C)(/C=N/O)/[N+]([O-])=C/c1ccco1	-1	-1	-7	-6	0
O=C(NCCN1CCN(c2ccccc2)CC1)C1CCN(S(=O)(=O)c2cccc3nsnc23)CC1	1	nt	1	1	-1
O=C(NCc1ccccn1)C(=O)NCC1OCCN1S(=O)(=O)c1ccc(F)cc1 (centres undefined)	-2	-1	-2	-5	0
CCOC(=O)c1ccc(NC2=CC(=O)CC(c3ccco3)C2)cc1 (centres undefined)	-3	nt	0	-2	-1
CC(=O)Nc1cccc(NC(=O)CSc2nc3c(c(=O)n(C)c(=O)n3C)n2C)c1	-2	-5	nt	-9	-4
O=C(c1ccc2ccccc2n1)N1CCN(c2ccccc2O)CC1	1	-9	98*	5	-1
Nc1ccccc1C#Cc1ccc2[nH]ccc2c1	1	4	97*	-17	2
COc1cc2cc(CCCOC(=O)c3ccc(C(F)(F)F)cc3)oc(=O)c2cc1OC	0	2	2	0	-2
COc1ccc(C=NNC(=S)NN=Cc2ccc(OC)c(OC)c2)cc1OC	0	8	nt	-1	0
NC1=NC2(CCCC2)n2c(nc3ccccc32)N1	-1	11	4	nt	1
Cc1ccc(C)c(-n2c(-c3ccc4c(c3)OCO4)n[nH]c2=S)c1	-3	7	83*	6	nt
COc1ccc(CCNC(=O)CSc2nnc(-c3ccccc3)c3ccccc23)cc1OC	-4	1	96*	-7	0
O=C(COC(=O)C1CCC(N2C(=O)C3C4CCC(C4)C3C2=O)CC1)c1ccc(F)cc1 (centres undefined)	0	-7	0	-5	79*
COc1cccc(C2C(C(=O)c3ccco3)=C(O)C(=O)N2CCN(C)C)c1OC (centres undefined)	-1	-3	-7	18	-3
O=S(=O)(Nc1ncnc2sc3c(c12)CCC3)c1cc(F)ccc1F	-3	-4	94*	20	-1
CC1(C)C2CCC1(C)C(SC(=N)N)C2 (centres undefined)	-1	-1	nt	0	-3
O=C(Cc1ccc(Cl)c(Cl)c1)Nc1ccc(S(=O)(=O)Nc2ncccn2)cc1	-3	-4	-9	-9	-4
O=[N+]([O-])c1ccc(NNS(=O)(=O)c2cc(Cl)ccc2Cl)nc1	-2	-6	100*	29	9
CCNc1nc(OC)nc(N(OC)S(=O)(=O)c2ccc(C)cc2)n1	nt	-3	82*	-1	74*
COc1cccc(NC(=O)CN(C)CC(=O)Nc2ccc(Br)cc2)c1	-2	nt	-11	-4	47*
CC(CNC(=O)COc1ccccc1)OC(=O)Nc1cccc(Cl)c1 (centres undefined)	-3	7	-12	-11	-3
CC(=O)Nc1ccc(Nc2nc(C)nc3c2oc2ccccc23)cc1	-1	9	26	-10	-1
COc1cccc2cc(-c3ccnc(=S)[nH]3)oc12	nt	nt	99*	nt	nt
[O-][n+]1c2c(c3c4non(O)c4ccc31)CCCC2	-2	21	94*	7	-1
CN(C)S(=O)(=O)c1cccc(NC(=S)Nc2cc(Cl)cc(Cl)c2)c1	-2	-2	nt	5	-4
SMILES	CAL PDZ FP-1	Dyrk1A ADPGlo	ALR inh	Rtt109 HAT inh	CAL PDZ FP-2
Cc1nn(Cc2ccc(Cl)cc2)c(C)c1NC(=O)CSc1nc2c(c(C(F)(F)F)n1)CCc1ccccc1-2	-1	4	98*	-3	nt
CCN(CC)S(=O)(=O)c1ccc(NC(=O)CO/N=C(\N)c2ccccc2)cc1	-3	-1	nt	-3	-9
Cc1cccc(/C(N)=N/OC(=O)c2cccs2)c1	-2	9	?	0	53*
CSc1ncc(C(=O)Nc2ccc(C(C)=O)cc2)c(C)n1	-1	7	-4	9	5
O=C(COc1ccc(OCc2ccccc2)cc1)NN=C1CCCC1	-1	-4	nt	-3	nt
COc1ccc(-c2csc(Nc3ccc(S(N)(=O)=O)cc3)n2)cc1	1	-1	14	3	0
O=C(NCc1cccs1)c1nc2c(nnn2Cc2ccccc2Cl)c(=O)[nH]1	nt	5	95*	-17	-8
COc1ccccc1N(CC(=O)N1CCN(c2ccccc2)CC1)S(=O)(=O)c1ccc(C)cc1	-1	-6	3	4	66*
CC(OC(=O)CCCN=C1NS(=O)(=O)c2ccccc21)C(=O)Nc1ccc(F)cc1Cl (centres undefined)	-2	10	-5	-16	0
COc1ccc(N2CCN(C(=O)CCC(=O)N3CCOc4ccc(C)cc43)CC2)cc1	-1	3	97*	2	7
CSCCC(NC(=O)c1ccco1)C(=O)N1CCN(C(c2ccccc2)c2ccccc2)CC1 (centres undefined)	0	1	nt	7	1
O=C(NCCOc1cccnc1)C1CCC(=O)N(Cc2ccccc2F)C1 (centres undefined)	-2	-1	2	-7	-3
COc1ccc(-c2noc(CSc3nc(-c4ccccc4)cc(=O)[nH]3)n2)cc1	-2	8	-9	-10	-6
COCC(=O)OCC(=O)Nc1cc(C)c(C)cc1[N+](=O)[O-]	-3	1	-4	50*	-4
COc1ccc(-c2csc(Nc3ncccc3C)n2)cc1OC	0	6	-1	2	1
CN(CC1COc2ccccc2O1)C(=O)CSc1nncs1 (centres undefined)	-1	-4	-6	3	nt
O=C(NCC(c1cccnc1)N1CCN(c2ccc(F)cc2)CC1)c1ccccc1 (centres undefined)	0	-9	50	-9	-2
CCOc1ccc(CCNC(=O)CCc2nc(-c3ccc(OC)cc3)no2)cc1OCC	-1	-1	0	8	-3
Cc1ccc(-n2c(SC3CCOC3=O)nc3ccccc3c2=O)cc1 (centres undefined)	nt	nt	-3	nt	nt
O=C(O)c1ccc(N/N=C/c2c(F)cccc2Cl)cc1	0	7	42	11	-2
O=C(/C=C/c1ccco1)Nc1sc2c(c1C(=O)O)CCC2	-2	9	98*	8	nt
O=C(C/C=N\OCc1ccc([N+](=O)[O-])cc1)Nc1ccc(F)cc1F	0	3	-3	-6	2
CCCCCCn1c2c(c(=N)c3c1CCC3)CCC2	-2	7	99*	1	nt
Cc1ccc(S(=O)(=O)N2CCOCC2)cc1NC(=O)CSc1nc2ccccc2c(=O)n1Cc1ccccc1	-4	2	-7	16	-3
CC(=O)c1ccc(NC(=O)c2noc3c2CCC3)cc1	nt	-6	-8	0	68*
O=C1C=CC(=C(c2ccc(O)cc2)c2ccc(O)cc2)C=C1	0	1	99*	15	-4
Cc1cccc(Nc2nc3c(s2)CCCC3)c1	0	-2	96*	-6	-4
COc1ccc(OC)c(NC(=O)CN2C(=O)NC3(CCOc4ccccc43)C2=O)c1 (centres undefined)	nt	nt	-4	9	38*
CCOc1ccc(-c2cc(N3C(=O)Nc4ccccc4N3O)n[nH]2)cc1	-3	-6	98*	nt	1
CN(C)c1ccc(NC(=O)c2cccc(N3C(=O)CCC3=O)c2)cc1	-2	nt	99*	2	-1
